Published values collected from several papers.
Compare with care: the assays were run in different laboratories.
Target: Calcium/calmodulin-dependent protein kinase type IV (CAMK4, Homo sapiens, UniProt Q16566)
One construct used (Q16566 1-473): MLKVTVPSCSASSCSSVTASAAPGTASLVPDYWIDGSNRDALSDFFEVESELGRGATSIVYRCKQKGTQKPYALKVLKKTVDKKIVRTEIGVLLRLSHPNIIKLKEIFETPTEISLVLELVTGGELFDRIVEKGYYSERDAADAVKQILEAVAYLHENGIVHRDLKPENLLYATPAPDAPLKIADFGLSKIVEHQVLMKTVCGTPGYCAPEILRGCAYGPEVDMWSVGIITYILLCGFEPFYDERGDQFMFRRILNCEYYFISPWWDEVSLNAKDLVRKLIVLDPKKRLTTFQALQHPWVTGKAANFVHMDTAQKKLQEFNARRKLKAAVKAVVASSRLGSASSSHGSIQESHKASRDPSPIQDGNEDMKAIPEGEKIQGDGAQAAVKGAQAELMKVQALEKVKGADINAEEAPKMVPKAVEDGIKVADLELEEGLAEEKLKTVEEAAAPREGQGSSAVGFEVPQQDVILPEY

Compound	read-out	method	concentration	remaining binding [%]
Cc1cc(-n2nc(Cc3cc(F)cc(C(F)(F)F)c3)nc2C)ccc1C(N)=O	cell-free assay	competition with immobilised ligand	1 µM	100
COc1cnc(Nc2cccc(S(N)(=O)=O)c2)nc1N1CCN(c2ccccc2)CC1	binding	competition with immobilised ligand	1 µM	100
C=CC(=O)N1CCC(C(=O)NCC(=O)N2CCN(c3nc(-c4cnc(N)nc4C(F)F)nc(N4CCOCC4)n3)CC2)CC1	binding	competition with immobilised ligand	1 µM	86
COc1ccc2c(O[C@@H]3C[C@H]4C(=O)N[C@]5(C(=O)O)CC5/C=C\CCCCC[C@H](NC(=O)OC5CCCC5)C(=O)N4C3)cc(-c3csc(NC(=O)C(C)C)n3)nc2c1C (stereo partly shown)	cell-free assay	competition with immobilised ligand	1 µM	95
O=C(c1ccc(Nc2ncc(Cl)c(-c3cc4ccccc4s3)n2)cc1)N1CCC(N2CCCC2)CC1	binding	competition with immobilised ligand	1 µM	100
Cc1cnn2ncc(-c3ccnc(N(C)C)n3)c2c1	binding	–	1 µM	86
Nc1c(C(=O)NCc2ccc(C(=O)NCCCC3CCCCC3)cc2)cnn1-c1ccccc1	cell-free assay	competition with immobilised ligand	0.1 µM	98
CC1CCCN1c1nccc(-c2cnn3ncccc23)n1 (stereo not shown)	binding	–	1 µM	100
O=C(c1ccc(Nc2nccc(-c3cc4ccccc4s3)n2)cc1)N1CCC(N2CCCC2)CC1	binding	competition with immobilised ligand	1 µM	100
COc1ccnn2ncc(-c3ccnc(N(C)C)n3)c12	binding	–	1 µM	100
O=C(NCC1CCOCC1)c1n[nH]cc1NC(=O)c1c(F)cccc1F	binding	competition with immobilised ligand	1 µM	100
CCOC(=O)c1cc2cc(-c3cc(C(=O)NCc4ccc(C(=O)O)cc4)nn3C)ccc2[nH]1	cell-free assay	competition with immobilised ligand	0.1 µM	95
O=C(c1ccc(Nc2ncc(Cl)c(-c3ccc(Cl)s3)n2)cc1)N1CCC(N2CCCC2)CC1	binding	competition with immobilised ligand	1 µM	100
c1cnn2ncc(-c3ccnc(N4CCC45COC5)n3)c2c1	binding	–	1 µM	100
FC(F)(F)Oc1cccc(-c2cnc3ccc(-c4ccncc4)nn23)c1	cell-free assay	competition with immobilised ligand	5 µM	100
CNC(=O)Nc1ccc2c(c1)CC[C@@]21OC(=O)N(CC(=O)N(Cc2ccc(F)cc2)[C@@H](C)C(F)(F)F)C1=O	cell-free assay	competition with immobilised ligand	1 µM	75
Nc1ncc2c(n1)-c1c([nH]c3ccc(C#CC4CC4)cc13)CCCC2	binding	competition with immobilised ligand	1 µM	100
N[C@@H]1CCN(c2nccc(-c3cnn4ncccc34)n2)C1	binding	–	1 µM	100
CNC(=O)Nc1ccc2c(c1)[C@@]1(CC2)OC(=O)N(CC(=O)N(Cc2ccc(F)cc2)[C@@H](C)C(F)(F)F)C1=O	cell-free assay	competition with immobilised ligand	1 µM	85
C[C@@H]1CCN(c2nccc(-c3cnn4ncccc34)n2)C1	binding	–	1 µM	100
CCN1CCN(Cc2ccc(C(=O)Nc3ccc(C)c(Oc4ccc5c(c4)CC(=O)N5)c3)cc2C(F)(F)F)CC1	binding	competition with immobilised ligand	1 µM	100
CS(=O)(=O)c1cc(C2(NC(=O)c3cncc4c3cnn4-c3ccc(F)cc3)CC2)ccn1	cell-free assay	competition with immobilised ligand	1 µM	100
